PMC4203403 (Journal of Medicinal Chemistry, 2014)
Where two headings read alike, the source gives them in different places.

Legend:
CB1 receptor [1] = biological target: T1, CB1 receptor (Homo sapiens, UniProt P21554); settings: [3H]CP55,940 as orthosteric ligand; given for comparison; cited from earlier work
CB1 receptor [2] = biological target: T1, CB1 receptor; test: Radioligand binding assay with [3H]CP55,940; settings: for α: binding cooperativity factor: [3H]CP55,940 as orthosteric ligand, ND = no detectable modulation of [3H]CP55,940 binding using up to 32 μM
Summary of the method: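 CB1 was transiently expressed in HEK293 cells by calcium phosphate transfection, and membranes were harvested 24 h later. […] Nonspecific binding was measured with 1 μM CP55,940. Read-out was GF/C filtration and scintillation counting. Run in duplicate, ≥3 experiments; KB and α fitted by nonlinear regression.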

CB1 receptor [3] = biological target: T1, CB1 receptor; test: ERK1/2 phosphorylation immunoblotting in HEK293 cells expressing CB1; assay type: cell-based; settings: for modulator concentration at which ERK1/2 phosphorylation reached a plateau: in the presence of 0.2 μM CP55,940, 5 min; for effect of β-arrestin 1 knockdown on induced ERK1/2 phosphorylation: siRNA targeting β-arrestin 1; for effect of β-arrestin 1 knockdown on induced ERK1/2 phosphorylation / pertussis toxin (PTX) sensitivity of induced ERK1/2 phosphorylation: result in words; for pertussis toxin (PTX) sensitivity of induced ERK1/2 phosphorylation: PTX pretreatment
CB1 receptor [4] = biological target: T1, CB1 receptor; test: CP55,940-induced [35S]GTPγS binding assay, HEK293 cell membranes expressing CB1; assay type: biochemical; settings: result in words

T1 sequence (P21554 whole entry): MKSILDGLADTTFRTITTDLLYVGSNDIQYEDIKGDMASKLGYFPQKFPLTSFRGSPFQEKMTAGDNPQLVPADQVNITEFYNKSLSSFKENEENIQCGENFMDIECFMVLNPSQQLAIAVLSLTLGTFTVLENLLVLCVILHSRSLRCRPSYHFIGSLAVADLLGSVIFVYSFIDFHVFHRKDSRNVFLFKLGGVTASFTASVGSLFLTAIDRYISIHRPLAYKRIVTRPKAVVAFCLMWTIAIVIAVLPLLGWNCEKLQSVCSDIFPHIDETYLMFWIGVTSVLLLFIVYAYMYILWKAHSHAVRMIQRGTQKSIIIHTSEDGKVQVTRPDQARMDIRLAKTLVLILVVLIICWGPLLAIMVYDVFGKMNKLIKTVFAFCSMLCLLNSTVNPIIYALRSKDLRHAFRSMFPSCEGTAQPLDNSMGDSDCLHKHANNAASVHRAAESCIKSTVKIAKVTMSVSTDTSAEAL

## CCc1c(C(=O)NCCc2ccc(N3CCCCC3)cc2)[nH]c2ccc(Cl)cc12 [Compound 1, 5-Chloro-3-ethyl-N-(4-(piperidin-1-yl)phenethyl)-1H-indole-2-carboxamide]
CB1 receptor [1]
  α: binding cooperativity factor: 6.9

## CCc1c(C(=O)NCCc2ccc(N(C)C)cc2)[nH]c2cc(OC)ccc12 [Compound 21c, N-(4-(Dimethylamino)phenethyl)-3-ethyl-6-methoxy-1H-indole-2-carboxamide]
CB1 receptor [2]
  α: binding cooperativity factor: 6.2

## CCCCCc1c(C(=O)NCCc2ccc(N3CCCCC3)cc2)[nH]c2ccc(Cl)cc12 [Compound 2, 5-chloro-3-pentyl-N-(4-(piperidin-1-yl)phenethyl)-1H-indole-2-carboxamide, reference compound]
CB1 receptor [3]
  modulator concentration at which ERK1/2 phosphorylation reached a plateau: 10 µM
  effect of β-arrestin 1 knockdown on induced ERK1/2 phosphorylation: substantial inhibition of ERK1/2 phosphorylation
CB1 receptor [1]
  α: binding cooperativity factor: 17.6

## CCCCc1c(C(=O)NCCc2ccc(N(C)C)cc2)[nH]c2ccc(Cl)cc12 [Compound 12e, 3-Butyl-5-chloro-N-(4-(dimethylamino)phenethyl)-1H-indole-2-carboxamide]
CB1 receptor [2]
  α: binding cooperativity factor: 12.8

## CCc1c(C(=O)NCCc2ccc(N(C)C)cc2)[nH]c2cc(F)ccc12 [Compound 21b, N-(4-(Dimethylamino)phenethyl)-3-ethyl-6-fluoro-1H-indole-2-carboxamide]
CB1 receptor [2]
  α: binding cooperativity factor: 22.9

## CCCCCc1c(C(=O)NCCc2ccc(N(C)C)cc2)[nH]c2ccc(Cl)cc12 [Compound 5, 5-chloro-N-(4-(dimethylamino)phenethyl)-3-pentyl-1H-indole-2-carboxamide]
CB1 receptor [1]
  α: binding cooperativity factor: 16.5

## CCCc1c(C(=O)NCCc2ccc(N3CCCCC3)cc2)[nH]c2ccc(Cl)cc12 [Compound 12a, 5-Chloro-N-(4-(piperidin-1-yl)phenethyl)-3-propyl-1H-indole-2-carboxamide]
CB1 receptor [2]
  α: binding cooperativity factor: 26.7

## CCc1c(C(=O)NCCc2ccc(N(C)C)cc2)[nH]c2ccc(Cl)cc12 [Compound 4, 5-chloro-N-(4-(dimethylamino)phenethyl)-3-ethyl-1H-indole-2-carboxamide]
CB1 receptor [1]
  α: binding cooperativity factor: 19.7

## CCc1c(C(=O)NCCCc2ccc(N(C)C)cc2)[nH]c2ccc(Cl)cc12 [Compound 26, 5-Chloro-N-(3-(4-(dimethylamino)phenyl)propyl)-3-ethyl-1H-indole-2-carboxamide]
CB1 receptor [2]; result in words
  allosteric modulation of orthosteric agonist CP55,940 binding: loss of allosteric modulation

## CCc1c(C(=O)NCCc2ccc(N(C)C)cc2)[nH]c2ccc(OC)cc12 [Compound 21d, N-(4-(Dimethylamino)phenethyl)-3-ethyl-5-methoxy-1H-indole-2-carboxamide]
CB1 receptor [2]
  α: binding cooperativity factor: 11.9

## CCCc1c(C(=O)NCCc2ccc(N(C)C)cc2)[nH]c2ccc(Cl)cc12 [Compound 12d, 5-Chloro-N-(4-(dimethylamino)phenethyl)-3-propyl-1H-indole-2-carboxamide]
CB1 receptor [3]
  modulator concentration at which ERK1/2 phosphorylation reached a plateau: 5 µM
  effect of β-arrestin 1 knockdown on induced ERK1/2 phosphorylation: substantial inhibition of ERK1/2 phosphorylation
CB1 receptor [2]
  α: binding cooperativity factor: 24.5
CB1 receptor [4]
  effect on CP55,940-induced G-protein coupling activity (GTPγS binding): concentration-dependent inhibition of agonist-induced GTPγS binding

## CCCCCCC(C)(C)c1ccc([C@@H]2C[C@H](O)CC[C@H]2CCCO)c(O)c1 [CP55,940, 2-[(1R,2R,5R)-5-hydroxy-2-(3-hydroxypropyl)cyclohexyl]-5-(2-methyloctan-2-yl)phenol, reference compound]
CB1 receptor [3]
  pertussis toxin (PTX) sensitivity of induced ERK1/2 phosphorylation: substantially attenuated by pertussis toxin (PTX)
  effect of β-arrestin 1 knockdown on induced ERK1/2 phosphorylation: not by β-arrestin knockdown

## CCc1c(C(=O)NCCc2ccc(N(C)C)cc2)[nH]c2cc(Cl)ccc12 [Compound 21a, N-(4-(Dimethylamino)phenethyl)-3-ethyl-6-chloro-1H-indole-2-carboxamide]
CB1 receptor [2]
  α: binding cooperativity factor: 16.0

## CCCCCCc1c(C(=O)NCCc2ccc(N(C)C)cc2)[nH]c2ccc(Cl)cc12 [Compound 12f, 5-Chloro-N-(4-(dimethylamino)phenethyl)-3-hexyl-1H-indole-2-carboxamide]
CB1 receptor [3]
  pertussis toxin (PTX) sensitivity of induced ERK1/2 phosphorylation: PTX insensitive
  modulator concentration at which ERK1/2 phosphorylation reached a plateau: 5 µM
  effect of β-arrestin 1 knockdown on induced ERK1/2 phosphorylation: substantial inhibition of ERK1/2 phosphorylation
CB1 receptor [2]
  α: binding cooperativity factor: 5.1
CB1 receptor [4]
  effect on CP55,940-induced G-protein coupling activity (GTPγS binding): concentration-dependent inhibition of agonist-induced GTPγS binding
